Source: ChEMBL document CHEMBL1914440, “Discovery of potent, selective, and orally bioavailable alkynylphenoxyacetic acid CRTH2 (DP2) receptor antagonists for the treatment of allergic inflammatory diseases” (J Med Chem, 2011)

Columns and labels:
[1] = biological target: T1, Prostaglandin D2 receptor 2 (Homo sapiens, UniProt Q9Y5Y4); experiment: Displacement of [3H]PGD2 from human CRTH2 expressed in chinese hamster CHO cells by liquid scintillation counting; format: cell-based
T1 sequence (Q9Y5Y4 whole entry): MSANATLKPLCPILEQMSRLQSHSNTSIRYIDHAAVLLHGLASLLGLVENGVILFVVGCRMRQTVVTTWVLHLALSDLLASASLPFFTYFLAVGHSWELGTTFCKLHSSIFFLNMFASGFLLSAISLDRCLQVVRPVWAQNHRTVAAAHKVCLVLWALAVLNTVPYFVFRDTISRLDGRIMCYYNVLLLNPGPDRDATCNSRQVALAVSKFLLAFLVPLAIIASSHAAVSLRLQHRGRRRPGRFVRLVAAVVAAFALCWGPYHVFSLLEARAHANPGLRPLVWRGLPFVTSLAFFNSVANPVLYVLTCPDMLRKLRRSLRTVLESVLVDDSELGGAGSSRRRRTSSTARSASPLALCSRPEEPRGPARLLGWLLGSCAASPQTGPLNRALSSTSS
Summary of the method: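 Scintillation proximity competition assay: 2–5 μg human CRTH2 cell membranes, 1.5 nM [3H]PGD2, WGA-SPA beads, 10 mM HEPES/KOH pH 7.4, 10 mM MnCl2, protease inhibitors, 1% DMSO; 90 min, room temperature, shaking. Nonspecific binding defined with 1 μM PGD2. Ki by Cheng–Prusoff, mean of ≥3 independent dose–response experiments.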

[2] = Percentage unbound in rat plasma; format: ADME, cell-free
[3] = Percentage unbound in human plasma; format: ADME, cell-free
[4] = Percentage unbound in mouse plasma; format: ADME, cell-free
[5] = Clearance in BALB/c mouse at 5 mg/kg, po by LC/MS/MS analysis; format: ADME, organism-based; set-up: dose 5 mg/kg, route oral; details: in vivo

Compound	Ki [1] [nM]	further results
CCN(CC)C(=O)c1ccc(C#Cc2cc(Cl)ccc2OCC(=O)O)cc1S(=O)(=O)C(C)C	46	–
O=C(O)COc1ccc(Cl)cc1C#Cc1ccccc1	108	–
CCCS(=O)(=O)c1ccc(C)c(C#Cc2cc(Cl)ccc2OC(C)C(=O)O)c1 (configuration not stated)	1.2	–
O=C(O)COc1ccc(Cl)cc1C#Cc1cc(CO)ccc1F	73	–
CCN(Cc1cc(-c2ccc(OC)cn2)ccc1-c1cc(CC(=O)O)ccc1OC)C(=O)C1CC1	5	–
N#Cc1ccc(OCC(=O)O)c(C#Cc2ccccc2Cl)c1	24	–
CCCS(=O)(=O)c1cccc(C#Cc2cc(-c3cccs3)ccc2OCC(=O)O)c1	12	–
Cc1ccc(S(=O)(=O)CCCO)cc1C#Cc1cc(Cl)ccc1OCC(=O)O	8	fraction unbound [2]: 0.018; fraction unbound [3]: 0.015; fraction unbound [4]: 0.048
CC(C)S(=O)(=O)c1cc(C#Cc2cc(Cl)ccc2OCC(=O)O)ccc1C(=O)N1CCOCC1	87	–
CC(C)S(=O)(=O)c1ccc(Cl)c(C#Cc2cc(Cl)ccc2OCC(=O)O)c1	2.9	CL/F [5]: 11.7 mL/min/kg
Cc1ccc(S(=O)(=O)N2CCCCC2)cc1C#Cc1cc(Cl)ccc1OCC(=O)O	5	–
O=C(O)COc1ccc(Cl)cc1C#Cc1cccc(CO)c1F	41	–
COc1cccc(-c2ccc(C#Cc3cc(Cl)ccc3OCC(=O)O)cc2S(C)(=O)=O)c1	8	–
C[S+]([O-])c1cccc(C#Cc2cc(Cl)ccc2OCC(=O)O)c1 (configuration not stated)	3.2	–
CCCCCCc1ccncc1C#Cc1cc(Cl)ccc1OCC(=O)O	43	–
CCCS(=O)(=O)c1ccc(C)c(C#Cc2cc(Cl)ccc2OC(CC)C(=O)O)c1 (configuration not stated)	30	–
Cc1ccc(S(=O)(=O)NC(C)(C)C)cc1C#Cc1cc(Cl)ccc1OCC(=O)O	5	–
O=C(O)COc1ccccc1C#Cc1ccccc1Cl	747	–
O=C(O)COc1ccc(Cl)cc1C#Cc1ccc2c(c1)S(=O)(=O)CC2	23	–
CNS(=O)(=O)c1ccc(C)c(C#Cc2cc(Cl)ccc2OCC(=O)O)c1	10	–
CS(=O)(=O)c1ccc(C#Cc2cc(Cl)ccc2OCC(=O)O)cc1	86	–
O=C(O)COc1ccc(Cl)cc1C#Cc1ccc(Cl)s1	183	–
O=C(O)COc1ccc(Cl)cc1C#Cc1ccc2c(c1)S(=O)(=O)C=C2	25	–
Cc1cc[n+]([O-])cc1C#Cc1cc(Cl)ccc1OCC(=O)O	17	–

Compound	Ki [1] [nM]	further results
O=C(O)COc1ccc(Cl)cc1C#Cc1ccc2c(c1)S(=O)(=O)c1ccccc1-2	12	fraction unbound [3]: < 0.001; CL/F [5]: 1.67 mL/min/kg
Cc1ncccc1C#Cc1cc(Cl)ccc1OCC(=O)O	143	–
Cc1ccc(S(=O)(=O)CCc2ccccc2)cc1C#Cc1cc(Cl)ccc1OCC(=O)O	7	–
CCN(CC)S(=O)(=O)c1ccc(C)c(C#Cc2cc(Cl)ccc2OCC(=O)O)c1	3.4	–
Cc1ccc(S(=O)(=O)Cc2ccccc2)cc1C#Cc1cc(Cl)ccc1OCC(=O)O	5	–
COCc1ccc(C#Cc2cc(Cl)ccc2OCC(=O)O)c(F)c1	22	–
CC(C)Cc1ccncc1C#Cc1cc(Cl)ccc1OCC(=O)O	4.9	–
CS(=O)(=O)c1cc(C#Cc2cc(Cl)ccc2OCC(=O)O)ccc1-c1cccc(Cl)c1	16	–
O=C(O)COc1ccc(Cl)cc1C#Cc1ccccn1	1120	–
O=C(O)COc1ccc(Cl)cc1C#Cc1cccc(S(=O)(=O)CCO)c1	10	fraction unbound [2]: 0.081; fraction unbound [3]: 0.047; fraction unbound [4]: 0.3
O=C(O)COc1ccc(Cl)cc1C#Cc1cncc(S(=O)(=O)N2CCOCC2)c1	41	–
COC1(C)c2ccc(C#Cc3cc(Cl)ccc3OCC(=O)O)cc2S(=O)(=O)C1(C)C (configuration not stated)	25	–
CCCc1ccc(S(C)(=O)=O)cc1C#Cc1cc(Cl)ccc1OCC(=O)O	8.6	fraction unbound [2]: 0.002; fraction unbound [3]: 0.002; fraction unbound [4]: 0.006
CCCS(=O)(=O)c1ccc(F)c(C#Cc2cc(Cl)ccc2OC(C)C(=O)O)c1 (configuration not stated)	3	–
CS(=O)(=O)Cc1cccc(C#Cc2cc(Cl)ccc2OCC(=O)O)c1	48	–
CC1(C)C(=O)c2ccc(C#Cc3cc(Cl)ccc3OCC(=O)O)cc2S1(=O)=O	31	–
CC1(C)C(O)c2ccc(C#Cc3cc(Cl)ccc3OCC(=O)O)cc2S1(=O)=O (configuration not stated)	33	–
CCCS(=O)(=O)c1ccc(C)c(C#Cc2cc(Cl)ccc2OC(CC(C)C)C(=O)O)c1 (configuration not stated)	515	–
Cc1ccc(S(=O)(=O)N(C)CCN(C)C)cc1C#Cc1cc(Cl)ccc1OCC(=O)O	369	–
Cn1ccnc1C#Cc1cc(Cl)ccc1OCC(=O)O	1470	–
COc1ccccc1C#Cc1cc(Cl)ccc1OCC(=O)O	190	–
CS(=O)(=O)c1cncc(C#Cc2cc(Cl)ccc2OCC(=O)O)c1	60	–
O=C(O)COc1ccc(Cl)cc1C#Cc1cccc(C(F)(F)F)c1	92	–
CCCS(=O)(=O)c1cccc(C#Cc2cc(C(F)(F)F)ccc2OCC(=O)O)c1	10	–

Compound	Ki [1] [nM]	further results
CC1(O)c2ccc(C#Cc3cc(Cl)ccc3OCC(=O)O)cc2S(=O)(=O)C1(C)C (configuration not stated)	28	–
CN(c1cncc(C#Cc2cc(Cl)ccc2OCC(=O)O)c1)S(C)(=O)=O	378	–
CCCS(=O)(=O)c1cccc(C#Cc2c(OCC(=O)O)ccc3ccccc23)c1	44	–
O=C(O)COc1ccc(Cl)cc1C#Cc1ccccc1F	47	–
COCc1ccc(F)c(C#Cc2cc(Cl)ccc2OCC(=O)O)c1	72	–
Cc1ccc(S(=O)(=O)c2ccccc2)cc1C#Cc1cc(Cl)ccc1OCC(=O)O	6	–
CCCS(=O)(=O)c1cccc(C#Cc2cc(-c3sc(C)nc3C)ccc2OCC(=O)O)c1	54	–
CCCC(Oc1ccc(Cl)cc1C#Cc1cc(S(=O)(=O)CCC)ccc1C)C(=O)O (configuration not stated)	57	–
CS(=O)(=O)c1cc(C#Cc2cc(Cl)ccc2OCC(=O)O)ccc1-c1ccccc1	5	–
CCCS(=O)(=O)c1cc(C#Cc2cc(Cl)ccc2OCC(=O)O)c(C)cc1NC(C)=O	1.3	–
Cc1ccc(S(=O)(=O)CC(C)C)cc1C#Cc1cc(Cl)ccc1OCC(=O)O	3	–
O=C(O)COc1ccc(Cl)cc1C#Cc1ccccc1C(F)(F)F	24	–
CCCS(=O)(=O)c1cccc(C#Cc2c(Cl)cccc2OCC(=O)O)c1	55	–
CS(=O)(=O)Nc1cccc(C#Cc2cc(Cl)ccc2OCC(=O)O)c1	54	–
O=C(O)COc1ccc(Cl)cc1C#Cc1ccc(F)cc1F	101	–
CN(C)C(=O)c1cccc(C#Cc2cc(Cl)ccc2OCC(=O)O)c1	52	–
O=C(O)COc1ccc(Cl)cc1C#Cc1ccc(Cl)cc1	60	–
CS(=O)(=O)c1cc(C#Cc2cc(Cl)ccc2OCC(=O)O)ccc1-c1ccccc1Cl	3.5	–
CCCc1ccncc1C#Cc1cc(Cl)ccc1OCC(=O)O	4.3	–
CN(c1cccc(C#Cc2cc(Cl)ccc2OCC(=O)O)c1)S(C)(=O)=O	122	–
CS(=O)(=O)c1cc(C#Cc2cc(Cl)ccc2OCC(=O)O)ccc1-c1ccc(C(F)(F)F)cc1	43	–
CN(C)C(=O)c1ccc(C#Cc2cc(Cl)ccc2OCC(=O)O)cc1	55	–
O=C(O)COc1ccc(Cl)cc1C#Cc1cncc(S(=O)(=O)NCCO)c1	301	–
Cc1ncc(S(=O)(=O)N(C)C)cc1C#Cc1cc(Cl)ccc1OCC(=O)O	41	–

Compound	Ki [1] [nM]	further results
CS(=O)(=O)Nc1cncc(C#Cc2cc(Cl)ccc2OCC(=O)O)c1	19	–
CCCS(=O)(=O)c1cccc(C#Cc2cc(F)ccc2OCC(=O)O)c1	65	–
Cc1ccc(S(=O)(=O)N(C)CCCN(C)C)cc1C#Cc1cc(Cl)ccc1OCC(=O)O	287	–
O=C(O)COc1ccc(Cl)cc1C#Cc1cccc(S(=O)(=O)CCCO)c1	28	–
CS(=O)(=O)c1cc(C#Cc2cc(Cl)ccc2OCC(=O)O)ccc1-c1ccc(Cl)cc1	14	–
Cc1ccc(OCC(=O)O)c(C#Cc2ccccc2Cl)c1	283	–
CC(C)S(=O)(=O)c1cc(C#Cc2cc(Cl)ccc2OCC(=O)O)ccc1C(=O)N(C)C	65	–
CN(C)S(=O)(=O)c1cccc(C#Cc2cc(Cl)ccc2OCC(=O)O)c1	14	–
COc1ccc(-c2ccc(C#Cc3cc(Cl)ccc3OCC(=O)O)cc2S(C)(=O)=O)cc1	7	–
CCS(=O)(=O)c1ccc(C)c(C#Cc2cc(Cl)ccc2OCC(=O)O)c1	8.6	–
CCCS(=O)(=O)c1cccc(C#Cc2cc(-c3ccsc3)ccc2OCC(=O)O)c1	18	–
Cc1ccc(S(=O)(=O)CCO)cc1C#Cc1cc(Cl)ccc1OCC(=O)O	19	–
Cc1ccc(S(=O)(=O)N2CCN(C)CC2)cc1C#Cc1cc(Cl)ccc1OCC(=O)O	21	–
Cc1ccncc1C#Cc1cc(Cl)ccc1OCC(=O)O	25	–
COC1c2ccc(C#Cc3cc(Cl)ccc3OCC(=O)O)cc2S(=O)(=O)C1(C)C (configuration not stated)	21	–
CCCS(=O)(=O)c1ccc(F)c(C#Cc2cc(Cl)ccc2OC(C)(C)C(=O)O)c1	260	–
Cc1ccc(S(=O)(=O)C(C)C)cc1C#Cc1cc(Cl)ccc1OCC(=O)O	6	–
O=C(O)COc1ccc(Cl)cc1C#Cc1ccccc1Cl	28	–
O=C(O)COc1ccc(Cl)cc1C#Cc1cccnc1	117	fraction unbound [3]: 0.029
CC(C)(C)N1C(=O)c2ccc(C#Cc3cc(Cl)ccc3OCC(=O)O)cc2S1(=O)=O	14	–
O=C(O)COc1cc(F)ccc1C#Cc1ccccc1Cl	4780	–
O=C(O)COc1ccc(Cl)cc1C#Cc1ccncc1	601	–
